Reference: the M2OR odorant receptor database

Legend:
Details in all cases: stereoisomer not certain
OR4D6 (Homo sapiens) = OR4D6 (Homo sapiens) (UniProt Q8NGJ1)
How it was run: (§1)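 Whether a receptor–molecule pair is responsive (active) rests on the original authors' judgment that its measured signal was statistically different from baseline. Pairs without that judgment are non-responsive (inactive). Sources used varied assay methods, commonly transient luciferase assays in mammalian cell lines.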

OR4D9 (Homo sapiens) = OR4D9 (Homo sapiens) (UniProt Q8NGE8)
How it was run: as §1

OR4E1 (Homo sapiens) = OR4E1 (Homo sapiens) (UniProt P0C645)
How it was run: as §1

OR4E2 (Homo sapiens) = OR4E2 (Homo sapiens) (UniProt Q8NGC2)
How it was run: as §1

OR4F15 (Homo sapiens) = OR4F15 (Homo sapiens) (UniProt Q8NGB8)
How it was run: as §1

OR4F17 (Homo sapiens) = OR4F17 (Homo sapiens) (UniProt Q8NGA8)
How it was run: as §1

OR4F21 (Homo sapiens) = OR4F21 (Homo sapiens) (UniProt O95013)
How it was run: as §1

OR4D6 = tested on: OR4D6
How it was run: as §1

OR4E2 A119T = tested on: OR4E2 A119T
How it was run: as §1

OR4E2 = tested on: OR4E2
How it was run: as §1

Measured: odorant receptor agonist call;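 further: active if original authors judged signal statistically different from baseline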

Chain of OR4D6 (Homo sapiens) (Q8NGJ1 whole entry): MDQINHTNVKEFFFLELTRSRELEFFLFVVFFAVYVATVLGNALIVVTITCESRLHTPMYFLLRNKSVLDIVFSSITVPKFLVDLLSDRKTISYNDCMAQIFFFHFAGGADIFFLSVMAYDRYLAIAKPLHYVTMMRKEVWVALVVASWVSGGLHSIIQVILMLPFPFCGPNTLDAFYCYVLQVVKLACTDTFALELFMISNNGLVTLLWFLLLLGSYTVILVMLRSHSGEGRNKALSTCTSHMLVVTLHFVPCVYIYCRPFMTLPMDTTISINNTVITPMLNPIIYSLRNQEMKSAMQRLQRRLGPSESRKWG
Chain of OR4F15 (Homo sapiens) (Q8NGB8 whole entry): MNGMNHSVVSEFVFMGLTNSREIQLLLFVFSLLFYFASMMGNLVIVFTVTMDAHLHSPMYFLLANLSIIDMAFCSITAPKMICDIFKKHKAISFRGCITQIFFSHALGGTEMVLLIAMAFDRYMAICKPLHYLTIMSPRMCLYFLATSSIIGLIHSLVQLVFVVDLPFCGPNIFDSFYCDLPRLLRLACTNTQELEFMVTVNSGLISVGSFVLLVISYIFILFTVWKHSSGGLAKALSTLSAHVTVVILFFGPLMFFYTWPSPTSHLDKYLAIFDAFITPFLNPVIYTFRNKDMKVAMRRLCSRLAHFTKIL
Chain of OR4E2 (Homo sapiens) (Q8NGC2 whole entry): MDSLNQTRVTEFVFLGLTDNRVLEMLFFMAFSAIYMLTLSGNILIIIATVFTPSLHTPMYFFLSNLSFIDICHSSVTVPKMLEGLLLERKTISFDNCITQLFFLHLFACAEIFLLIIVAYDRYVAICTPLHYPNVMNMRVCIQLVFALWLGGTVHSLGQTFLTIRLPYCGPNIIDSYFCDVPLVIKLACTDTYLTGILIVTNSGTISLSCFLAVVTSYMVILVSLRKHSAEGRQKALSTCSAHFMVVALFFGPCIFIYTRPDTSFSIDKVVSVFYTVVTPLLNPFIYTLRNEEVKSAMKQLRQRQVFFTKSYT
Chain of OR4D9 (Homo sapiens) (Q8NGE8 whole entry): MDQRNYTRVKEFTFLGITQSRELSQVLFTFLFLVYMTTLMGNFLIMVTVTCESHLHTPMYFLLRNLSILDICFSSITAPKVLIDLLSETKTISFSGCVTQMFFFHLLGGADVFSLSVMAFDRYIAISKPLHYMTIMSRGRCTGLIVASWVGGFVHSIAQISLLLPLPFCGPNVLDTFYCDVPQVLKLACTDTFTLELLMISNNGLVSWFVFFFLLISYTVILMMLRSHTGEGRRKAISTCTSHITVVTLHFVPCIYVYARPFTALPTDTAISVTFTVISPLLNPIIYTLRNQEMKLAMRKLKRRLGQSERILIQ
Chain of OR4F17 (Homo sapiens) (Q8NGA8 whole entry): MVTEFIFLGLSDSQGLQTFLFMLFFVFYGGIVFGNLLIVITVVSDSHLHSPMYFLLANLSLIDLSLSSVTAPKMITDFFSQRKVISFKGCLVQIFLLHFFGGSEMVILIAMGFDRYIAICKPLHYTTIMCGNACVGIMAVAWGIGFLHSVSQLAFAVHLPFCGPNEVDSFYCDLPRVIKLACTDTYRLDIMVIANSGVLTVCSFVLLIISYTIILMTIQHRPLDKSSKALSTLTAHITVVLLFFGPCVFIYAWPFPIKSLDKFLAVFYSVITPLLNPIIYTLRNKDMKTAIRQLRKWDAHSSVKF
Chain of OR4F21 (Homo sapiens) (O95013 whole entry): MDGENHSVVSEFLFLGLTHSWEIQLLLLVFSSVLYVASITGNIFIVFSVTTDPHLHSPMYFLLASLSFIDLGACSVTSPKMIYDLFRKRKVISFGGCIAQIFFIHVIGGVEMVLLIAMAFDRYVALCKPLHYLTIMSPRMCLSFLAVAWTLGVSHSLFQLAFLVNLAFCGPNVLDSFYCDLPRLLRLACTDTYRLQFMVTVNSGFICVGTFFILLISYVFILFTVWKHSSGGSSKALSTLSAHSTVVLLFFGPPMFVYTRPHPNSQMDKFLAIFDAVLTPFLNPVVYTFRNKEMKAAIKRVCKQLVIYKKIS
Chain of OR4D6 (as listed by the source): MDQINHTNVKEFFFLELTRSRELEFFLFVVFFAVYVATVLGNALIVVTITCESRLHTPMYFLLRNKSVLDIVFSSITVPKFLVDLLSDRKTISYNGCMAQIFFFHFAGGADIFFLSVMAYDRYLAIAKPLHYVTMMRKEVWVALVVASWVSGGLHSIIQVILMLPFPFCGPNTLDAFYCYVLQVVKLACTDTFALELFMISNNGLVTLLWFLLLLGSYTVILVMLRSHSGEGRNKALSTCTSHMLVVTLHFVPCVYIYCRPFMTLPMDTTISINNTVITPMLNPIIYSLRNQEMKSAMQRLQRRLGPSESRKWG
Chain of OR4E2 (as listed by the source): as the sequence (Q8NGC2 whole entry) above, with V118M, Q234R counted along it
Chain of OR4E1 (Homo sapiens) (P0C645 whole entry): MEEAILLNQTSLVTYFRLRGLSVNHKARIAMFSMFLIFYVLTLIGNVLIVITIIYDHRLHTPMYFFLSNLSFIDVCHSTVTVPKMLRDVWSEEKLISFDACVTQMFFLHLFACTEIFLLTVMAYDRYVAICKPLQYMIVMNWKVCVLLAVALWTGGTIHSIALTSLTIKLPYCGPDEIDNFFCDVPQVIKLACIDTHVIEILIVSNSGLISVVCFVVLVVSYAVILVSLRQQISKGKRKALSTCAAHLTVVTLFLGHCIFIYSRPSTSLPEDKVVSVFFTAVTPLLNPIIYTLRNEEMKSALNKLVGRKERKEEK
Chain of OR4E2 A119T (as listed by the source, stated change not applied): as the sequence (Q8NGC2 whole entry) above, with V118M, A119T, Q234R counted along it

Cc1c([N+](=O)[O-])c(C)c([N+](=O)[O-])c(C(C)(C)C)c1[N+](=O)[O-]
not listed: OR4D6 | OR4E2 A119T | OR4E2
inactive: all other assays above

C=CCOC(=O)Cc1ccccc1
not listed: OR4E1 (Homo sapiens)
inactive: all other assays above
